Laboratory results as given in ChEMBL document CHEMBL4152364, “Structure-activity relationship of novel (benzoylaminophenoxy)phenol derivatives as anti-prostate cancer agents” (Bioorg Med Chem, 2018).
Active and inactive are the calls of the source. The calls are words filed in the database; no cut-off is given here.

Tests used:
[1] = molecular target: T1, Androgen receptor (Mus musculus) (UniProt P19091); assay: Agonist activity at AR in mouse SC3 cells assessed as effect on cell proliferation after 3 days by CCK8 assay; type: cell-based
T1 sequence (whole entry): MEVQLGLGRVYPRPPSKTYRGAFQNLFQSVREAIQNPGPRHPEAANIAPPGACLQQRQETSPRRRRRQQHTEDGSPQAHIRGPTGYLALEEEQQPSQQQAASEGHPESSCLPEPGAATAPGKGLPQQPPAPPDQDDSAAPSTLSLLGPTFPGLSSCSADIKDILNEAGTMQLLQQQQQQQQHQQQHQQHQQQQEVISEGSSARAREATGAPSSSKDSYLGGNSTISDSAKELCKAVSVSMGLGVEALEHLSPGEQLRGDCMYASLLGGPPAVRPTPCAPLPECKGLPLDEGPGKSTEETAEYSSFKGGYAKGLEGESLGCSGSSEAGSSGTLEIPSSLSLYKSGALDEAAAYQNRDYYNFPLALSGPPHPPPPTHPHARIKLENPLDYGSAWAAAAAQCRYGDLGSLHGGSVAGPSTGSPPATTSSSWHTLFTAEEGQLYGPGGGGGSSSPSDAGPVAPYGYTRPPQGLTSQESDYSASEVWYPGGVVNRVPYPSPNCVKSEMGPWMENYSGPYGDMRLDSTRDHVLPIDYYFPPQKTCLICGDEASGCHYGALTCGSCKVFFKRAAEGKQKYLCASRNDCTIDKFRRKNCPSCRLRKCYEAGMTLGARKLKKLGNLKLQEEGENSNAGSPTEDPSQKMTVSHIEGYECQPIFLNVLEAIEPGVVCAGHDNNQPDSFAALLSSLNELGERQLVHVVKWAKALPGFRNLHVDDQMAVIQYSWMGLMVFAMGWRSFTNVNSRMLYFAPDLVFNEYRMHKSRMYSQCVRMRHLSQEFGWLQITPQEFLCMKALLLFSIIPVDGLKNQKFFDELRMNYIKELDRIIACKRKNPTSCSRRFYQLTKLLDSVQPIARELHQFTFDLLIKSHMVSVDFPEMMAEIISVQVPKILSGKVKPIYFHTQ
Procedure, shortened: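 SC-3 cells diluted to 20,000 cells/mL in MEM α with 2% charcoal-stripped FBS, seeded and held 24 h, then given serial dilutions of compound alone (DMSO as dilution control). Incubated 3 days at 37°C, 5% CO2. WST-8 (Cell Counting Kit-8) added for 2 h, absorbance read at 450 nm.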

PC-3 = assay: Antiproliferative activity against human PC3 cells assessed as inhibition of cell proliferation after 3 days in presence of DHT by WST8 assay; type: functional, cell-based
Procedure, shortened: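 PC-3 cells kept in RPMI-1640 with 10% FBS, then diluted to 20,000 cells/mL in RPMI-1640 with 10% charcoal-stripped FBS. Seeded and held 24 h, then given serial dilutions of compound or DMSO with 1 nM DHT for 3 days. WST-8 added for 2 h, absorbance at 450 nm. Viability normalized to vehicle-treated cells as 1.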

[2] = molecular target: T1, Androgen receptor (Mus musculus); assay: Antagonist activity at AR in mouse SC3 cells assessed as inhibition of DHT-induced cell proliferation at 10 uM after 3 days by CCK8 assay relative to control; type: cell-based
Procedure, shortened: (§1)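 SC-3 cells diluted to 20,000 cells/mL in MEM α with 2% charcoal-stripped FBS, seeded and held 24 h, then given compound or DMSO with 1 nM DHT for 3 days at 37°C, 5% CO2. Read-out: WST-8 (CCK-8) for 2 h, absorbance at 450 nm. Compounds screened first at 10 µM. IC50 measured over 0.01–10 µM when inhibition exceeded 50%, taken as the level halving DHT-induced growth versus control. Triplicate or more.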

[3] = molecular target: T1, Androgen receptor (Mus musculus); assay: Antagonist activity at AR in mouse SC3 cells assessed as inhibition of DHT-induced cell proliferation up to 10 uM after 3 days by CCK8 assay; type: cell-based; procedure, shortened: as §1
[4] = Antagonist activity at AR in mouse SC3 cells assessed as inhibition of DHT-induced cell proliferation after 3 days by CCK8 assay

For `COc1ccccc1C(=O)Nc1cccc(Oc2ccc(O)cc2)c1`, the Activity [1] was “inactive”.

For `C[C@](O)(CS(=O)(=O)c1ccc(F)cc1)C(=O)Nc1ccc(C#N)c(C(F)(F)F)c1`, the inhibition (PC-3) was “inactive”.

With `COc1cccc(C(=O)Nc2ccc(Oc3ccc(O)cc3)c(Br)c2)c1` the inhibition [2] was over 50% and the Activity [1] was “inactive”.

In the case of `COc1ccc(C(=O)N(C)c2cccc(Oc3ccc(O)cc3)c2)cc1`, the inhibition [3] is reported as “inactive” and the Activity [1] is reported as “inactive”.

For `COc1cccc(C(=O)Nc2ccc(Oc3ccc(O)cc3)cc2OC)c1`, the inhibition [2] was over 50% and the Activity [1] was “inactive”.

In the case of `COc1cccc(C(=O)Nc2ccc(Oc3ccc(O)cc3)cc2C)c1`, the inhibition [2] is reported as over 50% and the Activity [1] is reported as “inactive”.

For `COc1cccc(C(=O)Nc2ccc(Oc3cccc(O)c3)cc2)c1`, the Activity [1] was “inactive”.

With `COc1ccccc1C(=O)Nc1cccc(Oc2cccc(O)c2)c1` the inhibition [3] was “inactive” and the Activity [1] was “inactive”.

For `COc1cccc(C(=O)Nc2ccc(Oc3ccc(O)cc3)c(C#N)c2)c1`, the inhibition [3] was “inactive” and the Activity [1] was “inactive”.

With `COc1ccc(C(=O)Nc2cccc(Oc3ccc(O)cc3)c2C)cc1` the Activity [1] was “inactive”.

With `COc1cccc(C(=O)N(C)c2cccc(Oc3ccc(O)cc3)c2)c1` the inhibition [3] was “inactive” and the Activity [1] was “inactive”.

In the case of `COc1ccc(C(=O)Nc2ccc(Oc3cccc(O)c3)cc2)cc1`, the inhibition [3] is reported as “inactive” and the Activity [1] is reported as “inactive”.

For `COc1cccc(C(=O)Nc2ccc(Oc3ccc(O)cc3)c(F)c2F)c1`, the inhibition [2] was over 50%, the Activity [1] was “inactive” and the inhibition (PC-3) was “Dose-dependent effect”.

For `COc1ccc(C(=O)Nc2cc(Oc3ccc(O)cc3)ccc2C)cc1`, the Activity [1] was “inactive”.

In the case of `CN(C)c1ccc(C(=O)Nc2cccc(Oc3ccc(O)cc3)c2)cc1`, the inhibition [2] is reported as over 50% and the Activity [1] is reported as “inactive”.

With `COc1cccc(C(=O)Nc2ccc(Oc3ccc(O)cc3)cc2O)c1` the inhibition [3] was “inactive” and the Activity [1] was “inactive”.

For `CN(C)c1ccccc1C(=O)Nc1cccc(Oc2ccc(O)cc2)c1`, the inhibition [2] was over 50% and the Activity [1] was “inactive”.

With `COc1cccc(C(=O)Nc2ccc(Oc3ccc(O)cc3)c(C)c2)c1` the inhibition [2] was over 50%, the inhibition (PC-3) was “Dose-dependent effect” and the IC50 [4] was 750 nM.

For `COc1ccccc1C(=O)Nc1ccc(Oc2cccc(O)c2)cc1`, the inhibition [3] was “inactive” and the Activity [1] was “inactive”.

For `COc1ccc(C(=O)Nc2ccc(C)c(Oc3ccc(O)cc3)c2)cc1`, the Activity [1] was “inactive”.

With `CN(C)c1cccc(C(=O)Nc2cccc(Oc3cccc(O)c3)c2)c1` the Activity [1] was “inactive”.

For `COc1cccc(C(=O)Nc2cccc(Oc3cccc(O)c3)c2)c1`, the Activity [1] was “inactive”.

In the case of `CN(C)c1ccccc1C(=O)Nc1cccc(Oc2cccc(O)c2)c1`, the inhibition [3] is reported as “inactive” and the Activity [1] is reported as “inactive”.

For `COc1cccc(C(=O)Nc2ccc(Oc3ccc(O)cc3)c(C(F)(F)F)c2)c1`, the inhibition [2] was over 50% and the Activity [1] was “inactive”.

With `COc1cccc(C(=O)N(C)c2ccc(Oc3ccc(O)cc3)c(C)c2)c1` the inhibition [2] was over 50% and the Activity [1] was “inactive”.

In the case of `CN(C)c1cccc(C(=O)Nc2cccc(Oc3ccc(O)cc3)c2)c1`, the inhibition [3] is reported as “inactive” and the Activity [1] is reported as “inactive”.

For `COc1cccc(C(=O)Nc2cc(F)c(Oc3ccc(O)cc3)c(F)c2)c1`, the inhibition [2] was over 50%, the Activity [1] was “inactive” and the inhibition (PC-3) was “Dose-dependent effect”.

In the case of `COc1cccc(C(=O)Nc2ccc(Oc3ccc(O)cc3)c(F)c2)c1`, the inhibition [2] is reported as over 50%, the Activity [1] is reported as “inactive” and the inhibition (PC-3) is reported as “Dose-dependent effect”.

For `CN(C)c1ccccc1C(=O)Nc1ccc(Oc2cccc(O)c2)cc1`, the inhibition [3] was “inactive” and the Activity [1] was “inactive”.

For `CN(C)c1cccc(C(=O)Nc2ccc(Oc3cccc(O)c3)cc2)c1`, the inhibition [3] was “inactive” and the Activity [1] was “inactive”.

With `COc1ccccc1C(=O)Nc1ccc(C)c(Oc2ccc(O)cc2)c1` the inhibition [2] was over 50% and the Activity [1] was “inactive”.

In the case of `COc1cccc(C(=O)Nc2ccc(Oc3ccc(O)cc3)c(Cl)c2)c1`, the inhibition [2] is reported as over 50%, the Activity [1] is reported as “inactive” and the inhibition (PC-3) is reported as “Dose-dependent effect”.

With `COc1cccc(C(=O)Nc2cc(Cl)c(Oc3ccc(O)cc3)c(Cl)c2)c1` the inhibition [2] was over 50%, the Activity [1] was “inactive” and the inhibition (PC-3) was “Dose-dependent effect”.

In the case of `COc1cccc(C(=O)Nc2cccc(Oc3ccc(O)cc3)c2)c1`, the inhibition [3] is reported as “inactive” and the Activity [1] is reported as “inactive”.

With `COc1cccc(C(=O)Nc2ccc(Oc3ccc(O)cc3)cc2Cl)c1` the inhibition [2] was over 50% and the Activity [1] was “inactive”.

With `CN(C)c1ccc(C(=O)Nc2ccc(Oc3cccc(O)c3)cc2)cc1` the inhibition [2] was over 50% and the Activity [1] was “inactive”.

With `COc1ccc(C(=O)Nc2cccc(Oc3cccc(O)c3)c2)cc1` the Activity [1] was “inactive”.

For `COc1cccc(C(=O)Nc2ccc(Oc3ccc(O)cc3)cc2F)c1`, the inhibition [2] was over 50%, the Activity [1] was “inactive” and the inhibition (PC-3) was “Dose-dependent effect”.

In the case of `COc1ccc(C(=O)Nc2cccc(Oc3ccc(O)cc3)c2)cc1`, the Activity [1] is reported as “inactive”.
